Screens deposited in PubChem BioAssay by several laboratories.
An excerpt weighted towards active compounds, which were near 1.4% of everything screened.
PvdQ acylase: P. aeruginosa PvdQ acylase inhibitors, primary screen, biochemical, fluorescence, plate reader and imaging, single point; PvdQ acylase [Pseudomonas aeruginosa LESB58]; purified PvdQ acylase; inhibition, % at 10 µM; 0.063% of 340,000 active; in the data active means inhibition above about 30%, passing the limit was not always enough;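 further: 0% = vehicle neutral wells and 100% = reference inhibitor wells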
CDK5 inh: inhibitors of human CDK5/p35 kinase, primary screen, biochemical, single concentration | 0.01% of 330,000 active | Recombinant CDK5/p35, ADP-Glo luminescence, 60 min | AID 488839, 2010 | inhibition, % at 10 µM | Cyclin-dependent kinase 5 (Homo sapiens) + Cyclin-dependent kinase 5 activator 1 (Homo …;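 active means highest replicate inhibition of at least 50% and at least 75% of replicates reaching 50%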;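 further: plate controls were DMSO neutral control for no effect and GW8510 at 10 µM for full effect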
Target sequence (Q00535 whole entry, looked up): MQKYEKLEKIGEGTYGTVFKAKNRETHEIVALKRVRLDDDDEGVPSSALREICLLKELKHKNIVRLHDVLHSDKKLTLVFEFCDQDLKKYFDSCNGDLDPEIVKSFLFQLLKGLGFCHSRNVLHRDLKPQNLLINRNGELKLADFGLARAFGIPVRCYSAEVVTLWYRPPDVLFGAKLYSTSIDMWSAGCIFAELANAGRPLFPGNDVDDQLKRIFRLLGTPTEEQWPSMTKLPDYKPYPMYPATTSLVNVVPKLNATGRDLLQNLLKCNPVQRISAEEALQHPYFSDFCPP
Target sequence (Q15078 whole entry, looked up): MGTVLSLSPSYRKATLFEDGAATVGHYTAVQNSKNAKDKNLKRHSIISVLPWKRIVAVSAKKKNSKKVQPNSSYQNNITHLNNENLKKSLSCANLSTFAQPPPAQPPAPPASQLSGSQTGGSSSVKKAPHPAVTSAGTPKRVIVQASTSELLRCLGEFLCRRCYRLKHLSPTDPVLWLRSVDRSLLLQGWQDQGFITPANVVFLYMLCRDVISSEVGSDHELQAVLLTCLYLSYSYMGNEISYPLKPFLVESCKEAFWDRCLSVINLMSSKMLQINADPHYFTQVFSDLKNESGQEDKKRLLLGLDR
DYRK1A inh: rat Dyrk1A kinase inhibitors, primary screen, biochemical, single point, plate reader. ADP-Glo luminescence, NFATc1 peptide. inhibition, % at 12.5 µM. 0.43% of 310,000 active. AID 504441, 2011; in the data active means inhibition above about 50%;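 further: plate controls were vehicle with enzyme for no effect and no enzyme for full effect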
TbMetRS inhib: T. brucei MetRS inhibitors, primary screen, biochemical, luminescence; inhibition, % at 11.9 µM; purified T. brucei MetRS, ATP depletion, Kinase-Glo luminescence; methionyl-tRNA synthetase (Trypanosoma brucei brucei); 0.4% of 360,000 active;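 active means inhibition above a per-plate cutoff of the control wells' mean inhibition plus 3 SD, cut at about 5.5% in these data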;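 further: 0% = DMSO wells median and 100% = median of wells with control inhibitor compound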
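Test system: purified T. brucei MetRS enzyme. Also added: ATP, methionine and E. coli bulk tRNA substrates. Compound: 11.9 µM single point. Schedule: 15 min enzyme-compound preincubation, 2 h reaction, 10 min detection, 25 °C. Signal: luciferase luminescence of residual ATP, Kinase-Glo. Evaluation: percent inhibition versus plate control medians. Controls: DMSO wells, low control.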
CAL PDZ FP-1: CAL PDZ peptide-binding inhibitors, primary screen, biochemical, fluorescence polarization, Cer-tagged CAL PDZ, HTS. Golgi-associated PDZ and coiled-coil motif-containing protein (Homo sapiens), Q9HD26. inhibition, % at 20 µM. purified CAL PDZ, TMR-peptide fluorescence polarization, 1 h. 0.02% of 330,000 active;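 active means highest replicate inhibition of at least 40%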;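 further: plate controls were DMSO neutral control wells for no effect and unlabeled competitor peptide control wells for full effect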
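Read-out basis: mP drop reported as inhibition | Assay system: Tagged CAL PDZ protein CerCALP, purified | Benchmarks: Unlabelled peptide for full inhibition, DMSO wells as neutral | Schedule: 1 h incubation at room temperature before polarization reading | Buffer or medium: Sodium phosphate/NaCl buffer pH 7.4 with TCEP, IgG, Thesit | Doses: Single point, 20 µM | Measured by: Fluorescence polarization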
CAL PDZ FP-2: untagged CAL PDZ binding inhibitors, primary screen, biochemical, fluorescence polarization, HTS; Golgi-associated PDZ and coiled-coil motif-containing protein (Homo sapiens), Q9HD26; purified CAL PDZ, TMR-peptide fluorescence polarization, 1 h; inhibition, % at 24.9 µM; 0.92% of 300,000 active;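 active means mean inhibition of at least 30% with at least half of replicates also reaching 30%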;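 further: 0% = DMSO neutral control and 100% = excess unlabeled competitor peptide PRC23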
Active calls of the source: *; x = no result shown; + = active, no number.

SMILES | PvdQ acylase | CDK5 inh | DYRK1A inh | TbMetRS inhib | CAL PDZ FP-1 | CAL PDZ FP-2
CN[C@H]1C[C@H]2c3[nH]c4ccc(-c5ccc(OC)cc5)cc4c3CCN2C(=O)[C@H]1[C@H](C)O | x | x | x | -1 | x | x
COc1ccc([C@H]2C[C@@H](O)[C@H](n3cc(-c4ccc(F)cc4)nn3)CN2C(=O)C2CCCCC2)cc1 | x | x | x | -2 | x | x
CN(C)/N=C/C=C1\CCC/C(=C/c2cccs2)C1=O | 1 | 1 | -3 | 0 | -7 | 17
CCCCCC(=O)N1C[C@@H](n2cc(C3CC3)nn2)[C@H](O)C[C@@H]1c1ccc(Cl)cc1 | x | x | x | -1 | x | x
Cc1cc(CN(C)C(=O)c2cc(COc3ccc4ncccc4c3)on2)on1 | -14 | 1 | -3 | 0 | -2 | 76*
Cc1ccc(Cl)c(NC(=O)COC(=O)C2CCC2)c1Cl | -19 | 0 | -2 | 0 | -1 | 55*
COc1ccc2nc(Cl)c(C=O)c(N3CCOCC3)c2c1 | x | x | x | 0 | x | x
CC1=C(C(=O)OCC2CCCO2)C(c2ccncc2)C2=C(CC(C)(C)CC2=O)N1 (stereo unspecified) | -20 | -1 | 26 | 0 | x | 40*
O=C(NC1CCCc2ccccc21)c1cccc(Br)c1 (stereo unspecified) | 2 | -1 | -4 | 0 | 0 | -3
COCCNC(=O)C1(C)CCCN(CCOc2ccc(Cl)cc2)C1 (stereo unspecified) | x | x | x | 0 | x | x
O=C(Cc1ccccc1)OCC(=O)c1cccc([N+](=O)[O-])c1 | -15 | -2 | 6 | 0 | 0 | 47*
CNC(=O)c1ccccc1NC(=O)C1CC(=O)N(C(C)C)C1 (stereo unspecified) | -1 | 1 | -4 | 0 | 0 | -3
CC(C)(C)C(=O)Nc1ccnn1C1CCN(C(=O)c2ccc(Cl)cc2F)CC1 | -6 | 2 | -3 | -1 | 0 | 44*
COc1ccc(S(=O)(=O)N2CCC[C@H]2C(=O)N2CCC[C@H]2C(=O)NCc2ccncc2)cc1C | x | x | x | 0 | x | x
CCCN(CC(=O)Nc1ccccc1OC)C(=O)CSC(=S)N1CCCC1 | -5 | -1 | x | 0 | 0 | 60*
CCCC(=O)Nc1ccc(NC(=O)c2ccccc2Cl)nc1 | -19 | 1 | -3 | 0 | x | 41*
O=C(Nc1ccncc1)c1ccc(N2CCCC2=O)cc1 | 14 | 2 | 16 | 0 | -3 | -3
O=C(CNc1cccc([N+](=O)[O-])c1)NCCCc1ccccc1 | -8 | 1 | 5 | 1 | 0 | 38*
O=C(Cc1csc(Nc2nc(=S)[nH]c3ccccc23)n1)N1CCN(c2cccc(Cl)c2)CC1 | -1 | -1 | -1 | 0 | -1 | 54*
CCOC(=O)C1=C(C)NC(C)=C(C(=O)OCC)C1c1ccc(Br)o1 | -13 | x | -4 | -1 | -2 | 179*
COc1ccccc1N=Nc1c(C)[nH]n(-c2ccccc2)c1=O | 4 | 8 | 1 | 0 | 0 | 1
COc1cc(NS(=O)(=O)c2ccc(NC(=S)Nc3ccccc3)cc2)nc(OC)n1 | -15 | 0 | -4 | 0 | 111* | -7
Cc1ccc(/C(=N\S(=O)(=O)c2ccc(Br)cc2)Nc2ccccc2C)cc1 | -15 | 2 | 7 | 0 | -1 | 65*
CCOC(=O)C1(Cc2ccccc2)CCCN(C(=O)c2ccc(-n3ccnc3)cc2)C1 (stereo unspecified) | -17 | 0 | 4 | 0 | -2 | 38*
Oc1ccccc1C=NCCCCCCN=Cc1ccccc1O | -8 | 1 | -4 | 0 | 0 | +
SMILES | PvdQ acylase | CDK5 inh | DYRK1A inh | TbMetRS inhib | CAL PDZ FP-1 | CAL PDZ FP-2
O=C(Nc1cccc2ncccc12)c1cc([N+](=O)[O-])ccc1Cl | -16 | 1 | -4 | 0 | 1 | 1
CCOC(=O)C1=C(C)NC(C)=C(C(=O)OCC)C1C(=O)OCC(=O)NCc1ccccc1OC | -8 | 0 | x | 0 | 0 | 88*
CN1CCCC(C)(C(=O)Nc2cccc(Oc3ccccc3)c2)C1 (stereo unspecified) | x | x | x | 0 | x | x
C[C@]12c3[nH]c4cc(-c5ccco5)ccc4c3CCN1C(=O)[C@@H](CC(=O)NCCC1=CCCCC1)C[C@@H]2C(=O)N1CCCCC1 | -12 | 1 | -12 | -1 | 0 | 48*
O=S(=O)(c1ccccc1)N1CCN(CCc2ccccc2)CC1 | -11 | -1 | -6 | -1 | -5 | 69*
O=C(NCc1nc2ccccc2[nH]1)C1=C[C@H](C2CC2)C[C@H](OCCCCO)O1 | 7 | 0 | x | 0 | 1 | -6
CCOC(=O)C1=C[C@@H](C2CCCCC2)N(S(=O)(=O)c2ccc([N+](=O)[O-])cc2)[C@H]1c1ccccc1 | x | x | x | 0 | x | x
CCN(CC)c1ccc(N2C(=O)c3ccccc3C2=O)cc1 | -17 | -1 | -1 | 0 | x | 102*
CCOC(=O)[C@]12CCC=C1N(Cc1cccc3ccccc13)C(=O)[C@H](CC(=O)NCC1CCCCC1)C2 | x | x | x | -1 | x | x
COc1ccc(CNc2nc3nc(-c4ccccc4)cc(=O)n3[nH]2)cc1OC | -17 | 1 | 4 | -1 | -1 | 40*
Cc1ccc2c(c1)[nH]c1c(N3CCN(Cc4ccccc4)CC3)ncnc12 | -12 | 3 | 0 | 0 | -3 | -6
CCN(CC(=O)NCc1cccs1)C(=O)C(c1ccccc1)c1ccccc1 | -5 | -1 | 8 | 0 | 0 | 2
COc1ccc(OC)c(NC(=O)N2CCCC(C(=O)c3ccccc3OC)C2)c1 (stereo unspecified) | -6 | -3 | -2 | -1 | 0 | 77*
O=C(COc1ccc(F)cc1)Nc1nc2c(s1)CCCC2 | 0 | 0 | 4 | 0 | -1 | -2
COc1ccc(O)c(/C=N/Nc2nc3ccccc3[nH]2)c1 | -15 | -4 | -2 | 0 | -3 | -1
O=C(CSc1nnc2c(n1)[nH]c1ccc(F)cc12)NC1CC1 | -6 | -2 | -7 | 0 | -2 | -1
Cc1cc(O)c(CN(C)C)c2c1C(=O)/C(=C/c1ccco1)O2 | -12 | 0 | 10 | 1 | 0 | -4
CC(=O)Nc1cccc(CCc2nc3ccccc3[nH]2)c1 | -9 | 1 | -2 | 0 | -3 | x
CCC(=NCCc1ccccc1)C1=C(O)CCC1=O | -13 | 1 | -4 | -1 | -1 | 64*
